Experimental data: ChEMBL document CHEMBL1121371, “Antihypertensive 5,6-diarylpyridazin-3-ones” (1980)

What was measured:
Rattus norvegicus [1] = experiment: Antihypertensive activity in spontaneously hypertensive rats was measured as average blood pressure at 100 mg/kg, p.o. after 4 hours of postdose-1.; type: functional; details: route oral
How it was run: (§1)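 Spontaneously hypertensive rats aged 12 to 16 weeks, in groups of five with systolic pressure of 170 mmHg or more. Oral dosing as a solution or suspension in 0.25% methylcellulose, 5 mL/kg, with a vehicle control group. Tail-cuff systolic pressure was read predose and 4 and 24 h after each of two doses. Values were compared with predose by Student's t test.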

Rattus norvegicus [2] = experiment: Antihypertensive activity in spontaneously hypertensive rats was measured as average blood pressure at 100 mg/kg, p.o. before predose; type: functional; details: route oral; how it was run: as §1
Rattus norvegicus [3] = experiment: Antihypertensive activity in spontaneously hypertensive rats was measured as average blood pressure at 100 mg/kg, po after 24 hours of postdose-2; type: functional; how it was run: as §1
Rattus norvegicus [4] = experiment: Antihypertensive activity in spontaneously hypertensive rats was measured as average blood pressure at 100 mg/kg, p.o. after 24 hours of postdose-1.; type: functional; details: route oral; how it was run: as §1
Rattus norvegicus [5] = experiment: Antihypertensive activity in spontaneously hypertensive rats was measured as average blood pressure at 100 mg/kg, p.o. after 4 hours of postdose-2; type: functional; details: route oral; how it was run: as §1
Rattus norvegicus [6] = organism: Rattus norvegicus; experiment: Antihypertensive activity in spontaneously hypertensive rats was measured; (+)=Increased heart rate; type: functional, organism-based
Rattus norvegicus [7] = experiment: Antihypertensive activity in spontaneously hypertensive rats was measured as average blood pressure at 100 mg/kg, p.o. after 4 hours of postdose-1; type: functional; details: route oral; how it was run: as §1
Rattus norvegicus [8] = experiment: Antihypertensive activity in spontaneously hypertensive rats was measured as average blood pressure at 50 mg/kg, p.o. before predose; type: functional; details: route oral; how it was run: as §1
Rattus norvegicus [9] = experiment: Antihypertensive activity in spontaneously hypertensive rats was measured as average blood pressure at 50 mg/kg, p.o. after 4 hours of postdose-2; type: functional; details: route oral; how it was run: as §1
Rattus norvegicus [10] = experiment: Antihypertensive activity in spontaneously hypertensive rats was measured as average blood pressure at 50 mg/kg, p.o. after 4 hours of postdose-1; type: functional; details: route oral; how it was run: as §1
Rattus norvegicus [11] = experiment: Antihypertensive activity in spontaneously hypertensive rats was measured as average blood pressure at 25 mg/kg, p.o. after 4 hours of postdose-2; type: functional; details: route oral; how it was run: as §1
Rattus norvegicus [12] = experiment: Antihypertensive activity in spontaneously hypertensive rats was measured as average blood pressure at 50 mg/kg, p.o. after 24 hours of postdose-1; type: functional; details: route oral; how it was run: as §1
Rattus norvegicus [13] = experiment: Antihypertensive activity in spontaneously hypertensive rats was measured as average blood pressure at 25 mg/kg, p.o. before predose; type: functional; details: route oral; how it was run: as §1
Rattus norvegicus [14] = experiment: Antihypertensive activity in spontaneously hypertensive rats was measured as average blood pressure at 25 mg/kg, p.o. after 24 hours of postdose-2; type: functional; details: route oral; how it was run: as §1
Rattus norvegicus [15] = experiment: Antihypertensive activity in spontaneously hypertensive rats was measured as average blood pressure at 25 mg/kg, po after 4 hours of postdose-1; type: functional; how it was run: as §1
Rattus norvegicus [16] = experiment: Antihypertensive activity in spontaneously hypertensive rats was measured as average blood pressure at 25 mg/kg, p.o. after 24 hours of postdose-1; type: functional; details: route oral; how it was run: as §1
Rattus norvegicus [17] = experiment: Antihypertensive activity in spontaneously hypertensive rats was measured as average blood pressure at 50 mg/kg, p.o. after 24 hours of postdose-2; type: functional; details: route oral; how it was run: as §1
Rattus norvegicus [18] = experiment: Antihypertensive activity in spontaneously hypertensive rats was measured as average blood pressure at 75 mg/kg, po after 4 hours of postdose-1.; type: functional
Rattus norvegicus [19] = experiment: Antihypertensive activity in spontaneously hypertensive rats was measured as average blood pressure at 75 mg/kg, p.o. after 24 hours of postdose-2; type: functional; details: route oral
Rattus norvegicus [20] = experiment: Antihypertensive activity in spontaneously hypertensive rats was measured as average blood pressure at 75 mg/kg, p.o. after 24 hours of postdose-1; type: functional; details: route oral
Rattus norvegicus [21] = experiment: Antihypertensive activity in spontaneously hypertensive rats was measured as average blood pressure at 75 mg/kg, p.o. after 4 hours of postdose-2; type: functional; details: route oral
Rattus norvegicus [22] = experiment: Antihypertensive activity in spontaneously hypertensive rats was measured as average blood pressure at 75 mg/kg, p.o. before predose; type: functional; details: route oral
Rattus norvegicus [23] = experiment: Antihypertensive activity in spontaneously hypertensive rats was measured as increase in heart rate at 100 mg/kg peroral dose; (+)=increased heart rate; type: functional, organism-based; set-up: dose 100 mg/kg
Rattus norvegicus [24] = experiment: Antihypertensive activity in spontaneously hypertensive rats was measured as average blood pressure at 10 mg/kg, p.o. after 4 hours of postdose-1.; type: functional; details: route oral; how it was run: as §1
Rattus norvegicus [25] = experiment: Antihypertensive activity in spontaneously hypertensive rats was measured as average blood pressure at 10 mg/kg, p.o. after 24 hours of postdose-1; type: functional; details: route oral; how it was run: as §1
Rattus norvegicus [26] = experiment: Antihypertensive activity in spontaneously hypertensive rats was measured as average blood pressure at 10 mg/kg, p.o. after 4 hours of postdose-2; type: functional; details: route oral; how it was run: as §1
Rattus norvegicus [27] = experiment: Antihypertensive activity in spontaneously hypertensive rats was measured as average blood pressure at 10 mg/kg, p.o. before predose; type: functional; details: route oral; how it was run: as §1
Rattus norvegicus [28] = experiment: Antihypertensive activity in spontaneously hypertensive rats was measured as average blood pressure at 10 mg/kg, p.o. after 24 hours of postdose-2; type: functional; details: route oral; how it was run: as §1

| Compound | BP (Rattus norvegicus [1]) [mmHg] | BP (Rattus norvegicus [2]) [mmHg] | BP (Rattus norvegicus [3]) [mmHg] | BP (Rattus norvegicus [4]) [mmHg] | BP (Rattus norvegicus [5]) [mmHg] | BP (Rattus norvegicus [7]) [mmHg] | other results |
| --- | --- | --- | --- | --- | --- | --- | --- |
| CC(C)NCCn1nc(-c2ccc(Cl)cc2)c(-c2ccc(Cl)cc2)c(C#N)c1=O.Cl | 218 | 220 | 173 | 206 | 209 | – | – |
| O=c1c(-c2ccccc2)c(-c2ccccc2)c(-c2ccccc2)nn1CCO | – | 200 | 188 | 187 | 176 | 173 | Heart rate (Rattus norvegicus [6]): Increased heart rate |
| N=C(N)NCCN1CCCCCCC1 [GUANETHIDINE] | – | – | – | – | – | – | BP (Rattus norvegicus [8]): 187 mmHg; BP (Rattus norvegicus [9]): 138 mmHg; BP (Rattus norvegicus [10]): 154 mmHg; BP (Rattus norvegicus [11]): 163 mmHg; BP (Rattus norvegicus [12]): 166 mmHg; BP (Rattus norvegicus [13]): 194 mmHg; BP (Rattus norvegicus [14]): 183 mmHg; BP (Rattus norvegicus [15]): 163 mmHg; BP (Rattus norvegicus [16]): 181 mmHg; BP (Rattus norvegicus [17]): 146 mmHg |
| CC(=O)c1c(-c2ccccc2)c(-c2ccccc2)nn(CCO)c1=O | – | – | – | – | – | – | BP (Rattus norvegicus [18]): 181 mmHg; BP (Rattus norvegicus [19]): 176 mmHg; BP (Rattus norvegicus [20]): 163 mmHg; BP (Rattus norvegicus [21]): 164 mmHg; BP (Rattus norvegicus [22]): 200 mmHg |
| CC(=O)c1c(-c2ccc(Cl)cc2)c(-c2ccc(Cl)cc2)nn(CCN(C)C)c1=O.Cl | 200 | 205 | 184 | 170 | 160 | – | – |
| CC(=O)c1c(-c2ccc(Cl)cc2)c(-c2ccc(Cl)cc2)nn(CCN(C)C)c1=O | – | – | – | – | – | – | Heart rate (Rattus norvegicus [23]): increased heart rate |
| N#Cc1c(-c2ccc(Cl)cc2)c(-c2ccc(Cl)cc2)nn(CCO)c1=O | – | 200 | 152 | 158 | 145 | 157 | BP (Rattus norvegicus [8]): 200 mmHg; BP (Rattus norvegicus [9]): 156 mmHg; BP (Rattus norvegicus [10]): 165 mmHg; BP (Rattus norvegicus [11]): 157 mmHg; BP (Rattus norvegicus [24]): 181 mmHg; BP (Rattus norvegicus [25]): 184 mmHg; BP (Rattus norvegicus [12]): 171 mmHg; BP (Rattus norvegicus [13]): 208 mmHg; BP (Rattus norvegicus [14]): 180 mmHg; BP (Rattus norvegicus [26]): 178 mmHg; BP (Rattus norvegicus [27]): 194 mmHg; BP (Rattus norvegicus [15]): 168 mmHg; BP (Rattus norvegicus [16]): 178 mmHg; BP (Rattus norvegicus [28]): 180 mmHg; BP (Rattus norvegicus [17]): 168 mmHg |
| C[C@](N)(Cc1ccc(O)c(O)c1)C(=O)O [METHYLDOPA] | – | 178 | 166 | 174 | 155 | 161 | – |
| CCOC(=O)CCCn1nc(-c2ccc(Cl)cc2)c(-c2ccc(Cl)cc2)c(C(C)=O)c1=O | 192 | 196 | 181 | 174 | 188 | – | – |
| CC(=O)c1c(-c2ccc(Cl)cc2)c(-c2ccc(Cl)cc2)nn(C(C)CO)c1=O (configuration not stated) | – | 212 | 201 | 174 | 191 | 186 | – |
